Measured values reported in ChEMBL document CHEMBL4513216, “Probing the Open Global Health Chemical Diversity Library for Multistage-Active Starting Points for Next-Generation Antimalarials” (ACS Infect Dis, 2020).

Experiment: Toxicity liver stage against HepG2, at 10uM
Type: cell-based
Design: test concentration 10 uM, cell line HepG2-A16-CD81EGFP
Settings: human, HepG2-A16-CD81EGFP cells; read-out: INHIBITION
In short: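 Uninfected HepG2-A16-CD81EGFP cells, 3 × 10^3 per well, 1536-well, plated on prespotted compound at 10 μM final, parasite-free screening media added to match infected plates; puromycin 10 μM positive, DMSO 0.5% negative; run in parallel with 48 h PbLuc assay at 37 °C, 5% CO2; viability by CellTiter-Glo luminescence, normalized to controls.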

Going from `Cc1sc2nc(CCN)nc(N(CCN(C)C)CC3CCCO3)c2c1C` (stereo not given) to `CCc1nc(C2CCCN(C(=O)CN(C)S(C)(=O)=O)C2)no1` (stereo not given), the cytotoxicity at 10 µM rises from -9.54% to -3.22%.

Compared with `CC(C)c1nccc(CN(C)Cc2cnn(-c3ccccc3)c2)n1`, `CN(Cc1ccncc1)Cc1cnn(-c2ccc(F)cc2)c1` is higher in cytotoxicity at 10 µM: 6.66% for the first, 10% for the second.

Compared with `CC(=O)c1cccc(CN2CC(Oc3ccccc3C)C2)c1`, `Cc1cccc(N(CC(=O)c2ccccc2)C2=NCCCCC2)c1` is higher in cytotoxicity at 10 µM: -4.16% for the first, 14.5% for the second.

First: CCOc1ccc2nc(CN3CCC(CNC(C)=O)C3)ccc2c1 (stereo not given)
Second: O=C(NCc1ccccn1)[C@@]12CCO[C@@H]1CCN(Cc1ccccn1)C2
The cytotoxicity at 10 µM of the first is higher: -7.23% for the first, -112% for the second.

First: CCN1CC(C(=O)N2CCc3cc(C(=O)N(C)C)n(C)c3C2)CCC1=O (stereo not given)
Second: Cc1cc(CN2C[C@@H](C)[C@@]3(CCN(CC(=O)N(C)C)C3=O)C2)oc1C
The cytotoxicity at 10 µM of the first is lower: -48.1% for the first, 9.94% for the second.

Compared with `CCn1c(CC2CCN(C(=O)c3cc(CC(C)C)on3)CC2)n[nH]c1=O`, `CC(C)CC(CNC(=O)NCc1cc[nH]n1)N1CCOCC1` (stereo not given) is lower in cytotoxicity at 10 µM: -2.7% for the first, -12.6% for the second.

Compared with `CCOC(=O)CNc1nc(C(C)(C)C)nc2c1cnn2C`, `Cc1cc(C(=O)N(C)Cc2ccn[nH]2)c(NC(=O)C(C)(C)C)s1` is higher in cytotoxicity at 10 µM: -12.8% for the first, 2.72% for the second.

First: COCCN(C)Cc1nc(-c2cccc(F)c2F)oc1C
Second: COCCN1CCN(c2ccc(C)nn2)Cc2ccc(C)nc21
The cytotoxicity at 10 µM of the first is higher: 2.56% for the first, -104% for the second.

First: COc1ccccc1N1CCN(C(=O)CCn2nnnc2C)CC1(C)C
Second: O=C(CCCn1nnc(-c2ccc(F)cc2)n1)N1CCOCC(CO)C1 (stereo not given)
The cytotoxicity at 10 µM of the first is lower: 6.48% for the first, 16.2% for the second.

Going from `Cc1nccn1CCN(C)c1cc(C(C)C)nc2ccnn12` to `Cc1cccc(N2CC3(CCN(Cc4nccn4C)C3)CC2=O)c1` (stereo not given), the cytotoxicity at 10 µM falls from -3.88% to -78.6%.

First: COc1cc(CN2CCC(O)(c3ccc(C)cn3)CC2)cc(Cl)c1OC
Second: Fc1cnc(N2CC3(CCN(Cc4ccsc4)C3)C2)nc1
The cytotoxicity at 10 µM of the first is lower: -132% for the first, -84.4% for the second.

First: Cc1cc(N2CCN(C3CCSCC3)CC2)n2nc(C)c(C)c2n1
Second: Cc1ncn(-c2cc(N3CCN(S(C)(=O)=O)CC3)ncn2)c1C
The cytotoxicity at 10 µM of the first is lower: 0.0879% for the first, 6.23% for the second.

Compared with `Nc1nc(CNc2ncnc3c2CCN(Cc2ccoc2)CC3)cs1`, `c1cncc(-c2nccc(CN3CCCC3)n2)c1` is higher in cytotoxicity at 10 µM: 1.63% for the first, 2.34% for the second.

First: Fc1ccc(C2CCCCN2Cc2cc(-c3ccccn3)no2)cc1 (stereo not given)
Second: Cc1nc(CN2CCCCC2Cn2cncn2)nc2ccccc12 (stereo not given)
The cytotoxicity at 10 µM of the first is lower: -3.88% for the first, -3.46% for the second.

Compared with `CC(C1CCN(Cc2c(Cl)cncc2Cl)CC1)N1CCN(C)CC1` (stereo not given), `CCn1ccnc1CN1CCN(CC(=O)NC(C2CC2)C2CC2)CC1` is lower in cytotoxicity at 10 µM: -12.2% for the first, -19.4% for the second.

Going from `O=C(c1cc(-c2cn[nH]c2)nc2ccc(F)cc12)N1CCSCC1` to `NC1CCN(C(=O)c2cnc(Cc3c(Cl)cccc3Cl)nc2O)C1` (stereo not given), the cytotoxicity at 10 µM falls from -0.0178% to -0.803%.

Going from `Cc1nnsc1CN(C)C(=O)CN1CC2(CCNCC2)OC1=O` to `Cc1cccc(CN2CCC3(CCCN(CC(=O)N(C)C)C3)C2)n1` (stereo not given), the cytotoxicity at 10 µM falls from 11.4% to -101%.

Compared with `CN(Cc1ccccc1)CC1(O)CCCN(CC(C)(C)C)C1=O` (stereo not given), `CN(Cc1ccccc1)C(=O)c1nc(S(C)(=O)=O)n2ccccc12` is higher in cytotoxicity at 10 µM: -12.4% for the first, -7.36% for the second.

First: CC(OCC1CC1)C(=O)Nc1ncn(CC(=O)N2CCCCCC2)n1 (stereo not given)
Second: Cc1nn(-c2ccccc2)cc1C(=O)N1CCCN2CCCC2C1 (stereo not given)
The cytotoxicity at 10 µM of the first is lower: -15.2% for the first, -2.21% for the second.

First: CCOCC(O)CN1CCN(C(=O)Cc2ccc3c(c2)CCC3)CC1 (stereo not given)
Second: CCOC(=O)[C@]12CCCN(Cc3cccs3)C[C@H]1CN(C(C)=O)C2
The cytotoxicity at 10 µM of the first is lower: -15.5% for the first, 4.13% for the second.

First: Cn1ccnc1C(NCc1csc(Br)c1)c1ccccc1 (stereo not given)
Second: CC(NCc1ccccc1Br)c1ccc2[nH]c(=O)[nH]c2c1 (stereo not given)
The cytotoxicity at 10 µM of the first is higher: -0.12% for the first, -6.12% for the second.

First: CCc1n[nH]c(C2CN(C(=O)CCc3cccs3)CCO2)n1 (stereo not given)
Second: c1cncc(OCc2n[nH]c3c2CN(Cc2cccs2)C3)c1
The cytotoxicity at 10 µM of the first is higher: 5.73% for the first, -113% for the second.

Going from `CCc1nccn1-c1cncc(C2CCCN2)n1` (stereo not given) to `NCC(=O)N1CCCC(c2cncc(Nc3ncccn3)n2)C1` (stereo not given), the cytotoxicity at 10 µM rises from -6.17% to 0.848%.

Compared with `CC(NCc1cnc(N2CCOCC2)nc1)c1ccc(Cl)s1` (stereo not given), `c1cc(C2CC2)n2cnc(C3CN(Cc4ccncc4)CCO3)c2c1` (stereo not given) is higher in cytotoxicity at 10 µM: -4.9% for the first, 6.59% for the second.

First: CN1CC(=O)N(c2cnn(C)c2)CC12CCN(C(=O)c1ccsc1)C2 (stereo not given)
Second: Cn1cc(CN2CC[C@]3(C[C@H](Oc4ccccn4)CO3)C2)cn1
The cytotoxicity at 10 µM of the first is lower: -1.37% for the first, 10.8% for the second.

Going from `Cc1ccc(N2C[C@@H]3CN(C(=O)c4ccccc4)CCO[C@@H]3C2)nn1` to `CN(Cc1ccncc1)C1COC2(CCN(Cc3ccccn3)CC2)C1` (stereo not given), the cytotoxicity at 10 µM falls from -5.52% to -103%.

Going from `Cc1nc(CN2CCCn3c(nc(Cn4cncn4)cc3=O)C2)cs1` to `Cc1nc(COC[C@H]2CC[C@H]3NCC[C@H]3O2)cs1`, the cytotoxicity at 10 µM falls from 3.75% to -5.64%.

`CN(Cc1cccnc1)Cc1cncc2c1CCN(c1ccccn1)C2` showed a cytotoxicity at 10 µM of -108%.
